Reference: paper PMC11316633 (European journal of medicinal chemistry, 2024)
Read-outs that look alike come from different tables or passages of the source.

Experiments:
CDK7/Cyclin H/MNAT1 = CDK7/Cyclin H/MNAT1 (Homo sapiens, UniProt P50613); test: Adapta Eu kinase assay; type: biochemical
Method in brief: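 CDK7/Cyclin H/MNAT1 complex tested by an outside contract service in Adapta Eu format, with ATP at its Km concentration.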

CDK7 = CDK7 (Homo sapiens, UniProt P50613); test: Immunoblot analysis of CDK7 degradation in Jurkat cells; type: cell-based; conditions: Jurkat cells, 16 h, Western blot
CDK7, sequence (P50613 2-346 limits assumed): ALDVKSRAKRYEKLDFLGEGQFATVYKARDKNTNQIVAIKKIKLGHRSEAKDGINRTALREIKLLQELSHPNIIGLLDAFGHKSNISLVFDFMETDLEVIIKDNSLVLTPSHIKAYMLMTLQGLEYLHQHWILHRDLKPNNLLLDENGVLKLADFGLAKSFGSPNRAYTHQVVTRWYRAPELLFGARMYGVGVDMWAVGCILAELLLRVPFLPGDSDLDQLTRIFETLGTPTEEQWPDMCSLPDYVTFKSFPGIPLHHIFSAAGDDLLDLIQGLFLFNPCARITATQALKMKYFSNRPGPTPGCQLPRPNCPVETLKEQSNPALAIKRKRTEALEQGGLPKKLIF
CDK7, sequence (P51946 whole entry partner): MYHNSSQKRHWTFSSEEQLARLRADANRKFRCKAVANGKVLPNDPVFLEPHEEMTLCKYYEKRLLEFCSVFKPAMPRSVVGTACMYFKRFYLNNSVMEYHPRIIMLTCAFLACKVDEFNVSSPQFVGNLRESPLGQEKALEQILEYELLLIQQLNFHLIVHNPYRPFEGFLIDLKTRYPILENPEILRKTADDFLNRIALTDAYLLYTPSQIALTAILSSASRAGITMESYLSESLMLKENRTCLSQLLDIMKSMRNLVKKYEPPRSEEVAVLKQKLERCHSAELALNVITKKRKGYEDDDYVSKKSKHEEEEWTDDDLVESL
CDK7, sequence (P51948 whole entry partner): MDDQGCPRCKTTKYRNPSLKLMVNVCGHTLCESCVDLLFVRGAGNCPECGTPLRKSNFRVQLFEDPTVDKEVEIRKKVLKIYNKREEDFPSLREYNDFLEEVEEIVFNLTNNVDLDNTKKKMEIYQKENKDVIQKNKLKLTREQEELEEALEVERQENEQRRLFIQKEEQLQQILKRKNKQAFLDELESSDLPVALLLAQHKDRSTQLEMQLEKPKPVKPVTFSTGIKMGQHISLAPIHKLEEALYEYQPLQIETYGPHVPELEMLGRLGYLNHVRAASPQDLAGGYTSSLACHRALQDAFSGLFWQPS
Method in brief: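 Jurkat cells received test compound at 0.1 or 1 μM for 16 h, 0.1 μM for 0.5–24 h, or a concentration series for 6 h. Other arms were pretreated 2 h with MG132, MLN-4924, parent CDK7 inhibitor or VHL ligand, or used VHL-knockout Jurkat (6 h). Blots: RIPA lysis, 4–20% SDS-PAGE, nitrocellulose, anti-CDK7 1:1000, β-actin 1:5000, IRDye secondaries. Mean ± SEM of three biological replicates.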

CDK7/Cyclin H/MNAT1, sequence (P50613 whole entry): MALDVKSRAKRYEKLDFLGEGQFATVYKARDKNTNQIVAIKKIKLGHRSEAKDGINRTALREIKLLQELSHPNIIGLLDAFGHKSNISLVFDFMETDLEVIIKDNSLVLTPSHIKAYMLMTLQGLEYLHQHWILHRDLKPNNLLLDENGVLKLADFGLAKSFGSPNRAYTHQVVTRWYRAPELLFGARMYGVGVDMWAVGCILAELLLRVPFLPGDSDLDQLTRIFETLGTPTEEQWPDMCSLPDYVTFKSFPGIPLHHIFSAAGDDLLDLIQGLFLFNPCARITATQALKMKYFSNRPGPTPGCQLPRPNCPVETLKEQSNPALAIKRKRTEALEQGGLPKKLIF
CDK7/Cyclin H/MNAT1, sequence (P51946 whole entry partner): as the sequence (P51946 whole entry partner) above
CDK7/Cyclin H/MNAT1, sequence (P51948 whole entry partner): as the sequence (P51948 whole entry partner) above

Row | IC50 (CDK7/Cyclin H/MNAT1) | Compound | CDK7 degradation (in words) (CDK7; 1 μM) | other results
1 | 6.9 nM | CN(C)C[C@@H](NC(=O)N1Cc2c(NC(=O)c3ccc(C(=O)NCCCC#Cc4cccc5c4C(=O)N(C4CCC(=O)NC4=O)C5=O)cc3)n[nH]c2C1(C)C)c1ccccc1 (stereo partly drawn) [Compound 8, N1-(5-(((S)-2-(dimethylamino)-1-phenylethyl)carbamoyl)-6,6-dimethyl-1,4,5,6-tetrahydropyrrolo[3,4-c]pyrazol-3-yl)-N4-(5-(2-(2,6-dioxopiperidin-3-yl)-1,3-dioxoisoindolin-4-yl)pent-4-yn-1-yl)terephthalamide] |  | 
2 |  | Cc1ncsc1-c1ccc([C@H](C)NC(=O)[C@@H]2C[C@@H](O)CN2C(=O)[C@@H](NC(=O)CCNC(=O)c2ccc(C(=O)Nc3n[nH]c4c3CN(C(=O)N[C@H](CN(C)C)c3ccccc3)C4(C)C)cc2)C(C)(C)C)cc1 [Compound 10, N1-(5-(((S)-2-(dimethylamino)-1-phenylethyl)carbamoyl)-6,6-dimethyl-1,4,5,6-tetrahydropyrrolo[3,4-c]pyrazol-3-yl)-N4-(3-(((S)-1-((2S,4R)-4-hydroxy-2-(((S)-1-(4-(4-methylthiazol-5-yl)phenyl)ethyl)carbamoyl)pyrrolidin-1-yl)-3,3-dimethyl-1-oxobutan-2-yl)amino)-3-oxopropyl)terephthalamide] | moderate degradation | 
3 | 7.8 nM | Cc1ncsc1-c1ccc([C@H](C)NC(=O)[C@@H]2C[C@@H](O)CN2C(=O)[C@@H](NC(=O)CCCCCCCNC(=O)c2ccc(C(=O)Nc3n[nH]c4c3CN(C(=O)N[C@H](CN(C)C)c3ccccc3)C4(C)C)cc2)C(C)(C)C)cc1 [Compound 13, N1-(5-(((S)-2-(dimethylamino)-1-phenylethyl)carbamoyl)-6,6-dimethyl-1,4,5,6-tetrahydropyrrolo[3,4-c]pyrazol-3-yl)-N4-(8-(((S)-1-((2S,4R)-4-hydroxy-2-(((S)-1-(4-(4-methylthiazol-5-yl)phenyl)ethyl)carbamoyl)pyrrolidin-1-yl)-3,3-dimethyl-1-oxobutan-2-yl)amino)-8-oxooctyl)terephthalamide] |  | reduction in CDK7 protein (CDK7; 0.1 μM or 1 μM): more than 80%
4 | 7.6 nM | Cc1ncsc1-c1ccc([C@H](C)NC(=O)[C@@H]2C[C@@H](O)CN2C(=O)[C@@H](NC(=O)CCOCCOCCNC(=O)c2ccc(C(=O)Nc3n[nH]c4c3CN(C(=O)N[C@H](CN(C)C)c3ccccc3)C4(C)C)cc2)C(C)(C)C)cc1 [Compound 15, N1-(5-(((S)-2-(dimethylamino)-1-phenylethyl)carbamoyl)-6,6-dimethyl-1,4,5,6-tetrahydropyrrolo[3,4-c]pyrazol-3-yl)-N4-(2-(2-(3-(((S)-1-((2S,4R)-4-hydroxy-2-(((S)-1-(4-(4-methylthiazol-5-yl)phenyl)ethyl)carbamoyl)pyrrolidin-1-yl)-3,3-dimethyl-1-oxobutan-2-yl)amino)-3-oxopropoxy)ethoxy)ethyl)terephthalamide] |  | 
5 | 20.3 nM | Cc1ncsc1-c1ccc([C@H](C)NC(=O)[C@@H]2C[C@@H](O)CN2C(=O)[C@@H](NC(=O)CCCCCc2ccc(C(=O)Nc3n[nH]c4c3CN(C(=O)N[C@H](CN(C)C)c3ccccc3)C4(C)C)cc2)C(C)(C)C)cc1 [Compound 18, N-((S)-2-(dimethylamino)-1-phenylethyl)-3-(4-(6-(((S)-1-((2S,4R)-4-hydroxy-2-(((S)-1-(4-(4-methylthiazol-5-yl)phenyl)ethyl)carbamoyl)pyrrolidin-1-yl)-3,3-dimethyl-1-oxobutan-2-yl)amino)-6-oxohexyl)benzamido)-6,6-dimethyl-4,6-dihydropyrrolo[3,4-c]pyrazole-5(1H)-carboxamide] |  | CDK7 degradation (in words) (CDK7; 0.1 μM or 1 μM): slightly decreased degradation activity
6 | 12.1 nM | Cc1ncsc1-c1ccc(CNC(=O)C2CC(O)CN2C(=O)C(NC(=O)C2(F)CC2)C(C)(C)C)c(OCCCCCCCCNC(=O)c2ccc(C(=O)Nc3n[nH]c4c3CN(C(=O)N[C@H](CN(C)C)c3ccccc3)C4(C)C)cc2)c1 (stereo partly drawn) [Compound 20, N1-(5-(((S)-2-(dimethylamino)-1-phenylethyl)carbamoyl)-6,6-dimethyl-1,4,5,6-tetrahydropyrrolo[3,4-c]pyrazol-3-yl)-N4-(8-(2-((1-(2-(1-fluorocyclopropane-1-carboxamido)-3,3-dimethylbutanoyl)-4-hydroxypyrrolidine-2-carboxamido)methyl)-5-(4-methylthiazol-5-yl)phenoxy)octyl)terephthalamide] | moderate reduction of CDK7 protein levels | 
7 | 13.4 nM | Cc1ncsc1-c1ccc(CNC(=O)C2CC(O)CN2C(=O)C(NC(=O)C2(F)CC2)C(C)(C)C)c(OCCOCCOCCNC(=O)c2ccc(C(=O)Nc3n[nH]c4c3CN(C(=O)N[C@H](CN(C)C)c3ccccc3)C4(C)C)cc2)c1 (stereo partly drawn) [Compound 21, N1-(5-(((S)-2-(dimethylamino)-1-phenylethyl)carbamoyl)-6,6-dimethyl-1,4,5,6-tetrahydropyrrolo[3,4-c]pyrazol-3-yl)-N4-(2-(2-(2-(2-((1-(2-(1-fluorocyclopropane-1-carboxamido)-3,3-dimethylbutanoyl)-4-hydroxypyrrolidine-2-carboxamido)methyl)-5-(4-methylthiazol-5-yl)phenoxy)ethoxy)ethoxy)ethyl)terephthalamide] | moderate reduction of CDK7 protein levels | 
8 |  | CC(=O)N[C@H](C(=O)N1C[C@H](O)C[C@H]1C(=O)N[C@@H](C)c1ccc(-c2scnc2C(=O)NCCCCCNC(=O)c2ccc(C(=O)Nc3n[nH]c4c3CN(C(=O)N[C@H](CN(C)C)c3ccccc3)C4(C)C)cc2)cc1)C(C)(C)C [Compound 22, N1-(5-(5-(4-((S)-1-((2S,4R)-1-((S)-2-acetamido-3,3-dimethylbutanoyl)-4-hydroxypyrrolidine-2-carboxamido)ethyl)phenyl)thiazole-4-carboxamido)pentyl)-N4-(5-(((S)-2-(dimethylamino)-1-phenylethyl)carbamoyl)-6,6-dimethyl-1,4,5,6-tetrahydropyrrolo[3,4-c]pyrazol-3-yl)terephthalamide] | moderate reduction of CDK7 protein levels | 
9 |  | N1-(5-(((R)-2-(dimethylamino)-1-phenylethyl)carbamoyl)-6,6-dimethyl-1,4,5,6-tetrahydropyrrolo[3,4-c]pyrazol-3-yl)-N4-((S)-14-((2S,4R)-4-hydroxy-2-(((S)-1-(4-(4-methylthiazol-5-yl)phenyl)ethyl)carbamoyl)pyrrolidine-1-carbonyl)-15,15-dimethyl-12-oxo-3,6,9-trioxa-13-azahexadecyl)terephthalamide [Compound 16] |  | IC50 (CDK7/Cyclin H/MNAT1; read-out: IC50 (CDK7 binding affinity, Table 2), VHL-based compounds, Adapta Eu kinase assay, Km ATP): 13.7 nM
